# Screening data from PubChem BioAssay.
# KCNK9 inh: KCNK9 potassium channel inhibitors, primary screen, HEK293 cells, thallium flux | Potassium channel subfamily K member 9 (Homo sapiens), Q9NPC2 | FluxOR thallium flux fluorescence; stronger effect = lower value | B-score at 10 µM | 310,000 compounds, 1.2% hits | AID 488922, 2010;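 active = ratio B-score over 3 SD below the library mean, with starting fluorescence within 5 SD of its mean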;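 note: negative B-score means less thallium flux so channel inhibition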
# KCNQ1 inh: inhibitors of human KCNQ1 channel, primary screen, cell-based, thallium flux, high-throughput; Potassium voltage-gated channel subfamily KQT member 1 (Homo sapiens), P51787; CHO-K1 KCNQ1, FluxOR thallium flux fluorescence; stronger effect = higher value; B-score at 10 µM; 310,000 compounds, 1.3% hits;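 active = compounds whose thallium flux B-score, printed positive for inhibition, exceeds three library SD while starting fluorescence stays within three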;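 note: channel opened by potassium depolarization with thallium stimulus after 20 min compound exposure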
# hERG protect: hERG rescue from dofetilide block, primary screen, cell-based, CHO-hERG, FluxOR thallium flux, dofetilide IC70; Voltage-gated inwardly rectifying potassium channel KCNH2 (Homo sapiens), Q12809; dofetilide IC70 present; activation (rescue from dofetilide block), less the hit threshold, % at 10 µM; 310,000 compounds, 0.51% hits;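 active = activation above the mean of controls blocked by dofetilide plus 5 SD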;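 note: thallium influx through hERG after potassium depolarization seen as dye fluorescence rise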
# KCNQ1 pot: potentiators or activators of KCNQ1 channel, primary screen, cell-based, thallium flux, high-throughput | B-score at 10 µM | AID 2648, 2010 | 310,000 compounds, 0.35% hits | CHO-K1 KCNQ1, thallium flux FluxOR fluorescence; stronger effect = higher value | Potassium voltage-gated channel subfamily KQT member 1 (Homo sapiens), P51787;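 active = fluorescence ratio B-score, a plate-corrected score, at least three library SD, with initial intensity B-score within 5 SD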
#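 Assay system: CHO-K1 cells stably expressing KCNQ1; Medium: assay buffer with matched DMSO; Also added: K+/Tl+ depolarizing stimulus; Dosing: single dose; Timing: dye 90 min, compound 20 min, room temperature; Measured by: kinetic FluxOR thallium fluorescence, 10-s 1-Hz baseline, 110-s post-stimulus read; Read-out: peak-minus-minimum fluorescence over initial fluorescence, negative-control normalized, B-scored.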
# KCNK3 block: human KCNK3 channel inhibitors, primary screen, CHO cells, FluxOR thallium flux, B-score; 340,000 compounds, 0.84% hits; FluxOR fluorescence; stronger effect = lower value; Potassium channel subfamily K member 3 (Homo sapiens), O14649; AID 602410, 2012; B-score at 10 µM;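 active = B-score under library mean minus 4 SD, starting fluorescence ratio at most library mean plus 5 SD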;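 note: more negative B-score means stronger inhibition of thallium flux through KCNK3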
# Kir21 block: inhibitors of mouse Kir2.1 inward-rectifier potassium channel. HEK293-Kir2.1, FluxOR thallium flux fluorescence; stronger effect = lower value. B-score at 10 µM. 310,000 compounds, 0.85% hits. AID 1672, 2009;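 active = fluorescence ratio B-score at or below minus 3 SD of library scores, with starting-brightness B-score within 2 SD, cut at about -4.2 in these data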;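 note: channel flux triggered by added potassium and thallium sulfate stimulus; B-score of peak minus minimum fluorescence over baseline after thallium stimulus; more negative B-score means stronger Kir2.1 block with less thallium influx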
# Target sequence (P35561 whole entry, looked up): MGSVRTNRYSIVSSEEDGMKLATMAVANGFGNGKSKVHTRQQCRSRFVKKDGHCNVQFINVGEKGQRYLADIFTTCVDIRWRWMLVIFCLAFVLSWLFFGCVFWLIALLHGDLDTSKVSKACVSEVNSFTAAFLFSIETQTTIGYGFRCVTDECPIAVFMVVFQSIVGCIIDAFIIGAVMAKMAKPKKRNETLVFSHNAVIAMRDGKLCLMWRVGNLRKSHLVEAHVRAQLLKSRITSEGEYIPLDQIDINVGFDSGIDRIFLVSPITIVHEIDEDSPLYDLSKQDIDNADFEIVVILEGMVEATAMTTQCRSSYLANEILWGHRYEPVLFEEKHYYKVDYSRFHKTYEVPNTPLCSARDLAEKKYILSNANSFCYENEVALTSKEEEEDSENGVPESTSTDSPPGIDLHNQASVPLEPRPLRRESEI
# The depositor's hits bear a star; i = inactive; . = no result shown. Only some compounds are listed: those with a hit (about 3.8% of all), similar ones and a draw of the others.
SMILES,KCNK9 inh,KCNQ1 inh,hERG protect,KCNQ1 pot,KCNK3 block,Kir21 block
N#CC(C#N)=C1C=CC=CN1/C(=C\c1ccco1)C(=O)c1ccc(Br)cc1,.,.,.,.,i,.
CCN1C(=NCc2cccc(Cl)c2)N[C@@H](c2cccc(F)c2)C(C(=O)OC)=C1C,i,i,-15,i,i,-4.5*
Oc1oc(-c2cccc3ccccc23)nc1/C=N/c1nccs1,i,i,19*,12*,i,0.16
S=c1[nH]nc(-c2ccccc2)n1/N=C/c1ccc(-c2ccccc2Cl)o1,i,i,4,8*,i,0.83
Cc1[nH]n(-c2ccccc2)c(=O)c1N=Nc1ccccc1,i,i,-10,i,i,-0.45
O=C(Oc1ccc(Br)cc1C(=S)N1CCOCC1)c1ccccc1,-8*,i,-6,i,i,0.97
CC(=O)c1cccc(N=c2scc(-c3ccc(S(=O)(=O)N4CCOCC4)cc3)n2CCO)c1,i,7*,-17,i,i,0.16
COc1ccc(Nc2nc(-c3cccs3)nc3ccccc23)cc1S(=O)(=O)N1CCOCC1,i,i,-27,i,-11*,1.1
Cc1cc(S(=O)(=O)N2CCN(c3ccccc3F)CC2)ccc1-n1cnnn1,i,i,-6,i,i,-1.5
Cc1cccc(/C=C2/S/C(=N/N=C3\CC4CCC3(C)C4(C)C)NC2=O)c1 (configuration not stated),i,i,14*,18*,i,0.73
CCOC(=O)CSC1=C(C#N)C(c2ccc(Cl)cc2)CC(=O)N1 (configuration not stated),i,i,-8,i,i,-8.8*
COc1ccc(N2CCN(C(=O)CSc3nnc4n3C(C)(C)Cc3ccccc3-4)CC2)cc1,i,i,-13,i,i,-0.1
CN(C)CCCNC(=S)NCC(c1ccc(Cl)cc1Cl)c1c[nH]c2ccccc12 (configuration not stated),i,i,-14,i,i,-6.5*
O=C(CN1C(=O)c2ccccc2S1(=O)=O)Nc1ccc([N+](=O)[O-])cc1,.,.,.,.,i,.
CCCCn1nnc(NC(=O)Cc2ccc(Cl)cc2)n1,i,i,6.0*,i,i,1.1
CCCCn1c(=O)n(Cc2cccc(F)c2)c(=O)c2c1ncn2Cc1ccco1,i,i,-7,i,-10*,-0.04
COC(=O)/C=C/S(=O)(=O)c1ccc(NC(C)=O)cc1,i,6*,-21,i,i,-2.1
COC1(OC)N=C(N)C2(C#N)C(c3ccc(F)cc3)C12C#N (configuration not stated),i,i,-2,i,i,1.2
COc1ccccc1OCC(=O)Nc1oc(-c2ccccc2)c(-c2ccccc2)c1C#N,.,.,.,.,-9.4*,.
COc1cc(/C=C2\C(=O)N(C)C(=S)N2C)ccc1O,i,i,-5,15*,i,-1.4
COc1ccc(OCC2CCCN(Cc3nc(CC4CC4)no3)C2)cc1 (configuration not stated),i,i,-4,i,i,0.15
Cc1ccc(-c2csc(NC(=S)NC(=O)c3ccco3)n2)cc1,i,i,-5,28*,i,1
NC(=O)CC(NC(=O)c1ccccc1)c1ccc(NC2CCCCCCC2)c([N+](=O)[O-])c1 (configuration not stated),i,i,-3,i,i,-0.25
CCn1cc(CN2CCCC(C(=O)Nc3ccc(-c4cscn4)cc3)C2)cn1 (configuration not stated),i,i,-9,i,i,-1
Cc1ccc(-c2nn(-c3ccccc3)cc2CSC(=N)N)cc1,i,i,-14,i,i,-5.8*
SMILES,KCNK9 inh,KCNQ1 inh,hERG protect,KCNQ1 pot,KCNK3 block,Kir21 block
O=c1c2cc(Br)ccc2nc(-c2ccccc2)n1O,i,i,17*,11*,i,-0.1
CC1CCC(NC(=O)c2cc(Cl)nc3ccccc23)CC1 (configuration not stated),.,.,.,.,i,.
Cc1ccc(N(CC(=O)NCC2CCCO2)C(=O)Cn2nnc(-c3cccs3)n2)cc1 (configuration not stated),i,i,-4,i,i,-0.17
Cn1c2ccccc2c2cc(/C=N/NC(=O)c3cc(O)ccc3O)ccc21,i,i,-36,i,i,-0.14
O=C(Cc1ccc(Cl)cc1)NNC(=O)C(=O)NC1CCCCC1,.,.,.,.,i,.
CC(C)CNC(=S)NNC(=O)c1csc2c1CCC(C)C2 (configuration not stated),i,i,-8,i,i,-0.92
CCc1ccc(CN2CCC(C(=O)Nc3ccc(Oc4ccccc4)nc3)CC2)o1,i,i,-5,i,i,0.25
CCc1nc(SCC(=O)NC2CCCC2)c2c(=O)n(C)c(=O)n(C)c2n1,i,i,-2,i,i,0.82
Cc1cc(C(=O)OCC(=O)Nc2ccccc2Br)c(C)o1,.,.,.,.,i,.
CN1CCN(Cc2ccc(-c3ccc(Cl)cc3)o2)CC1,i,i,-7,i,i,-4.7*
COCCn1c(-c2ccc(OC)cc2)cnc1SCC(=O)Nc1cc(C)on1,i,i,-2,i,i,-0.05
Cc1nn(Cc2ccc(C(=O)NC3CCCCC3)o2)c(C)c1Br,i,6*,-16,i,i,-0.59
O=C(Nc1ccccc1N1CCN(C(=O)c2ccccc2)CC1)c1cc2ccccc2o1,.,.,.,.,-9.7*,.
CCCCN(C(=O)C1=CC=CN2CCS(=O)(=O)N=C12)c1ccccc1,.,.,.,.,i,.
Cn1ncc2c(N3CCN(c4ccccc4F)CC3)ncnc21,i,i,-4,i,i,-0.1
CC(NCC(O)COCc1ccc(Cl)cc1)c1ccccc1 (configuration not stated),i,i,-10,i,i,-8.5*
COc1ccc(/C=N/Nc2cc(C)nc3c(C)cccc23)cc1,i,6*,-26,i,i,-0.72
O=C(NC(=S)Nc1nc2ccccc2s1)c1cccs1,i,i,52*,54*,i,0.84
CN(CC(=O)Nc1ccc(Br)cc1)Cc1ccccc1,-6.8*,i,-8,i,i,1.6
Cc1ccc(S(=O)(=O)N2CCC(=O)N(CCOCc3cccc(Cl)c3)CC2)cc1,i,i,-8,i,i,-5.5*
